Published values from different studies.
Compare with care: the assays were run in different laboratories.
Effect on: cell growth or viability

The IC50 of `O=C(Nc1ccc(C(F)(F)F)cc1)Nc1nc2cc(-c3ccc4ncn(CCN5CCOCC5)c(=O)c4c3)ccc2s1` is reported as > 20000 nM (PC-9; MTT; 72 h).
`Cc1nc(Nc2ncc(C(=O)Nc3c(C)cccc3Cl)s2)cc(N2CC[C@H](O)C2)n1` has an IC50 of > 10000 nM (Raji; ATP luminescence; 72 h).
`O=C1C(=Nc2ccccc2I)c2ccccc2N1Cc1cccc(Cl)c1` has an IC50 of 4860 nM (HCT-116; MTT; 48 h).
With `Nc1ccccc1NC(=O)c1ccc(Cn2cnc3c(Nc4ccc(Br)cc4F)ncnc32)cc1` the IC50 was 120 nM (Raji; MTT; 72 h).
For `O=C1CCC(N2C(=O)c3cccc4c(Cc5ccc(CN6CCNCC6)cc5)ccc2c34)C(=O)N1` (stereo not drawn), the IC50 was 0.73 nM (NCI-H929).
`Cc1sc2c(c1C)C(c1ccc(Cl)cc1)=N[C@@H](CC(=O)NCCCCNC(=O)COc1cccc3c1C(=O)N(C1CCC(=O)NC1=O)C3=O)c1nnc(C)n1-2` (stereo partly drawn) has an IC50 of 5120 nM (AGS; CCK-8; 72 h).
`COc1cccc2c1C(=O)c1c(O)c3c(c(O)c1C2=O)C[C@@](O)(C(=O)CO)C[C@@H]3O[C@H]1C[C@H](N)[C@H](O)[C@H](C)O1` has an IC50 of 10000 nM (DOHH-2; 96 h).
`O=C(Nc1nc2cc(-c3ccc4ncn(Cc5ccccc5)c(=O)c4c3)ccc2s1)NC1CCCCC1` gave an IC50 of > 20000 nM (PC-9; MTT; 72 h).
`O=C1C(=Nc2ccccc2Br)c2ccccc2N1Cc1ccccc1` has an IC50 of 1100 nM (HCT-116; MTT; 48 h).
`O=C(NO)c1ccc(Cn2cnc3c(Nc4ccc(Br)cc4F)ncnc32)cc1` has an IC50 of 230 nM (Raji; MTT; 72 h).
`O=C(Nc1ccc(Br)cc1)Nc1nc2cc(-c3ccc4ncn(Cc5ccccc5)c(=O)c4c3)ccc2s1` gave an IC50 of > 20000 nM (PC-9; MTT; 72 h).
The IC50 of `O=C1CCC(N2C(=O)c3cccc4c(Cc5cnn(C6CCN(C(=O)CS)CC6)c5)ccc2c34)C(=O)N1` (stereo not drawn) is reported as 1.23 nM (NCI-H929).
`O=C(NO)c1ccc(Cn2cnc3c(Nc4cccc([N+](=O)[O-])c4)ncnc32)cc1` gave an IC50 of 300 nM (Raji; MTT; 72 h).
The IC50 of `O=C1CCC(N2C(=O)c3cccc4c(Cn5cc(C6CCNCC6)nn5)ccc2c34)C(=O)N1` (stereo not drawn) is reported as 6.21 nM (NCI-H929).
For `COc1ccc(NC(=O)Nc2nc3cc(-c4ccc5ncn(CCN(C)C)c(=O)c5c4)ccc3s2)cc1`, the IC50 was > 20000 nM (PC-9; MTT; 72 h).
The IC50 of `O=C1CCC(N2C(=O)c3cccc4c(Cc5ccc(CN6CCNCC6)nc5)ccc2c34)C(=O)N1` (stereo not drawn) is reported as 13.5 nM (NCI-H929).
The IC50 of `COc1ccc(Nc2ncnc3c2ncn3Cc2ccc(C(=O)Nc3ccccc3N)cc2)cc1` is reported as 11000 nM (Raji; MTT; 72 h).
With `COc1cccc(NC(=O)Nc2nc3cc(-c4ccc5ncn(CCC6CCCCC6)c(=O)c5c4)ccc3s2)c1` the IC50 was > 20000 nM (PC-9; MTT; 72 h).
For `O=C1CCC(N2C(=O)c3cccc4c(Cc5cnn(C6CCN(C(=O)CO)CC6)c5)ccc2c34)C(=O)N1` (stereo not drawn), the IC50 was 0.16 nM (NCI-H929).
`COc1cccc(NC(=O)Nc2nc3cc(-c4ccc5ncn(CCN6CCOCC6)c(=O)c5c4)ccc3s2)c1` gave an IC50 of > 20000 nM (PC-9; MTT; 72 h).
For `O=C1CC[C@H](N2C(=O)c3cccc4c(Cc5ccc(CN6CCOCC6)cc5)ccc2c34)C(=O)N1`, the IC50 was 0.06 nM (NCI-H929).
